Assay outcomes from PubChem BioAssay.
NPY-Y2 PAM-ag = potentiates or activates human NPY-Y2 receptor; cells expressing NPY-Y2, potentiator/agonist read-out; activation, % at 3.6 µM; actives 0.45% (n = 220,000); in the data active = activation above about 27%;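 also: cells stimulated with NPY near EC25 plus isoproterenol at EC100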
Target sequence (P49146 whole entry, looked up): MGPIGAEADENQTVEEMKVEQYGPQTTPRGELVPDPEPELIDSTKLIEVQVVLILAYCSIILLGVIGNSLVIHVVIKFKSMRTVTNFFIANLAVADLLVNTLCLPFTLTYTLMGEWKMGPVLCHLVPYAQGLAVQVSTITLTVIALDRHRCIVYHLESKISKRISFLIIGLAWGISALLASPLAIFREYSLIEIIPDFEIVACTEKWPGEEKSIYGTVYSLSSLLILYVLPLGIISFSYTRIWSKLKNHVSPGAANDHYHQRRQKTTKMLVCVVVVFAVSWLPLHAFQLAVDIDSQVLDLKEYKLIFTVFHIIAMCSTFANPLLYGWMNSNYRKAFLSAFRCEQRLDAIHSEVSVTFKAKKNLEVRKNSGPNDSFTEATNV
NPY-Y2 antag = NPY-Y2 (human) receptor antagonism. inhibition, % at 2.7 µM. NPY-Y2 expressing cells, antagonist mode. actives 0.99% (n = 140,000). AID 793; in the data active = inhibition above about 17%
NPY-Y1 PAM-ag = potentiators or agonists of human neuropeptide Y receptor Y1; actives 0.37% (n = 220,000); activation, % at 3.6 µM; P25929; NPY-Y1 expressing cells, potentiator/agonist activation; in the data active = activation above about 33%, passing the limit was not always enough;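 also: cells stimulated with NPY at EC10 then isoproterenol at EC100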
NPY Y1 blocker = blocks the human neuropeptide Y Y1 receptor | P25929 | HEK293-CNG Y1 cells, membrane potential fluorescence; NPY at EC95, then isoproterenol | inhibition, % at 3.6 µM | actives 1% (n = 200,000);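 active = inhibition above the campaign mean inhibition of all tested compounds plus 3 SD, cut at about 20% in these data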
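Material: HEK293 cells co-expressing NPY Y1 receptor and cyclic-nucleotide gated channel. Timing: compound incubation 1 h at room temperature, readout 45 min post-stimulation. Signal: fluorescence, membrane potential probe.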
Of the large screens only hits and unclear results are named; the others gave an inactive call. Compounds with a hit are over-represented: about 1.8% of the library has one in this group of screens.

Cc1ccc(Nc2nc(C)cs2)cc1	none (no result: NPY-Y2 antag)
COc1ccc(NS(=O)(=O)c2cc(C)ccc2NC(=O)c2cc(C)oc2C)cc1	NPY-Y2 antag 35.6, NPY Y1 blocker 23.3
O=C(Nc1ccc(-n2ccc(C(F)(F)F)n2)cc1)Nc1cccc(Cl)c1	NPY-Y2 PAM-ag 40, NPY-Y1 PAM-ag 52 (no result: NPY-Y2 antag, NPY Y1 blocker)
CCC(C)NC(=O)CSc1nc2c(sc3ccccc32)c(=O)n1CCCN1CCOCC1 (stereo not given)	none
CCc1noc(C)c1C(=O)N1CC(C)OC(C)C1 (stereo not given)	NPY-Y2 PAM-ag 96, NPY-Y1 PAM-ag 78
Cc1cc(C)c(S(=O)(=O)Nc2ccc(OCC(=O)O)cc2)c(C)c1	NPY-Y2 PAM-ag 50.8, NPY-Y1 PAM-ag 47.4
COc1cccc(C(=O)NCc2cn3ccsc3n2)c1	NPY-Y2 PAM-ag 98.2, NPY-Y1 PAM-ag 72.0
Cc1cc(O)c(C(C)C)cc1NC(=O)c1cccc(Cl)c1	none
Cc1ccc(CSC2=NCCN2C(=O)c2ccc(S(=O)(=O)N(C)C)cc2)cc1	none (no result: NPY-Y2 antag)
COc1ccc(OCC(=O)N2CCN(c3cccc(Cl)c3)CC2)cc1	none
Cc1[nH]c2ccccc2c1/C=N/NC(N)=S	none (no result: NPY-Y2 antag, NPY Y1 blocker)
Cc1cc(Nc2ccccc2)nc(NCc2ccccc2)n1	none
CCOC(=O)c1c(C)oc2cc(Cl)c(O)c(CN(C)C)c12	none (no result: NPY-Y2 antag, NPY Y1 blocker)
Cc1ccc(Nc2nnc(-c3ccccc3N)o2)cc1C	none (no result: NPY-Y2 antag, NPY Y1 blocker)
C=CCn1c(SCc2c(C)noc2C)nc2sc(C)c(C)c2c1=O	NPY-Y2 antag 17, NPY Y1 blocker 21
Clc1cccc(Nc2nc(-c3cccnc3)cs2)c1	NPY-Y2 PAM-ag 29.7, NPY-Y1 PAM-ag 46.7 (no result: NPY-Y2 antag)
COc1ccc(-c2c3c(=O)n(C)c(=O)n(C)c3cn2-c2cc(OC)ccc2OC)cc1	NPY Y1 blocker 21
CN(C)S(=O)(=O)c1ccc(Cl)c(NC(=O)CN2C(=O)NC(C)(C3CC3)C2=O)c1 (stereo not given)	none (no result: NPY-Y2 antag, NPY Y1 blocker)
Cc1cc(Nc2ncc(Cl)cc2Cl)n(-c2ccccc2C)n1	NPY-Y2 antag 20, NPY Y1 blocker 29
CN1CCN(C2=C(NS(=O)(=O)c3cccs3)C(=O)c3ccccc3C2=O)CC1	none (no result: NPY-Y2 antag, NPY Y1 blocker)
Cc1ccc(CNC(=O)c2cc(C)nn2-c2ccccc2)cc1	none (no result: NPY-Y2 antag, NPY Y1 blocker)
CNC(=O)Nc1cc(NC(=O)NC)cc(C(F)(F)F)c1	none (no result: NPY-Y2 antag, NPY Y1 blocker)
C=CCn1c(-c2cc3cccc(OC)c3o2)n[nH]c1=S	none (no result: NPY-Y2 antag)
CC(C)OC(=O)/C(=C\c1ccc2c(c1)c1ccccc1n2C)NC(=O)c1ccccc1	NPY Y1 blocker 23.3
CCOC(=O)CSc1ccc(C(=O)Nc2ccc(OC)cc2)cn1	NPY-Y2 PAM-ag 37, NPY-Y1 PAM-ag 75 (no result: NPY-Y2 antag)
Cc1cc(C)c(S(=O)(=O)N2CCC(C(=O)NCc3ccco3)CC2)c(C)c1	none
CCCCNc1cc(C)nc(NCc2ccccc2)n1	NPY-Y2 antag 29, NPY Y1 blocker 31
Cc1ccc2cc([N+](=O)[O-])ccc2n1	none (no result: NPY-Y2 antag, NPY Y1 blocker)
CCN(CC)CCSc1nnc2c3cc(C)ccc3n(Cc3ccccc3)c2n1	none (no result: NPY-Y2 antag, NPY Y1 blocker)
CC(NC(=O)CCN1C(=O)c2ccccc2C1=O)c1ccc2c(c1)CCCC2 (stereo not given)	none
O=C1OC(c2ccccc2)/C(=C(/O)c2ccccc2)C1=O (stereo not given)	NPY-Y2 PAM-ag 62.4, NPY-Y1 PAM-ag 102.6
Cc1noc(C)c1CSc1nc2sc(C)c(C)c2c(=O)n1-c1ccccc1	none
COc1ccc(O)c(-c2cc(-c3cccs3)[nH]n2)c1	NPY-Y2 PAM-ag 41.7, NPY-Y1 PAM-ag 57.7
Cc1ccc(CN2CCN(/N=C/c3cccs3)CC2)cc1	none
O=C(CSc1nnc2n(C3CCCC3)c(=O)c3ccccc3n12)N1CCCCCC1	NPY-Y2 PAM-ag 86.4, NPY-Y1 PAM-ag 91.5
CCOn1c(=O)c(-c2cccs2)[n+]([O-])c2ccccc21	none
CN(C)c1ccc2c3c(ccc(N(C)C)c13)COC2	none (no result: NPY-Y2 antag)
O=C1c2ccccc2C(=O)N1CCCCCc1nc(-c2ccccc2)no1	NPY Y1 blocker 22
Cc1ccc(C(=O)N/C(=C\c2ccc(-c3ccc(Cl)cc3)o2)C(=O)NCCCN(C)C)cc1	NPY Y1 blocker 21 (no result: NPY-Y2 antag)
COc1ccc(CCNC(=O)CCc2ccc(S(=O)(=O)NCC(C)C)cc2)cc1OC	none (no result: NPY-Y2 antag)
CCN1CCC2(CC1)Oc1c(OC)cccc1C1CC(c3cccnc3)=NN12 (stereo not given)	none (no result: NPY-Y2 antag, NPY Y1 blocker)
CC1CCCC(NC(=O)C2c3ccccc3C(=O)N2Cc2cccs2)C1C (stereo not given)	NPY-Y2 antag 25, NPY Y1 blocker 35
C1CCN(c2nc(N3CCCC3)nc(N3CCNCC3)n2)C1	NPY-Y2 PAM-ag 69.1, NPY-Y1 PAM-ag 79.4
O=S(=O)(Nc1ncnc2sc3c(c12)CCC3)c1cc(F)ccc1F	none (no result: NPY-Y2 antag, NPY Y1 blocker)
CCOC(=O)c1c(C)oc2ccc(O)c(CN(C)C)c12	NPY-Y2 PAM-ag 53, NPY-Y1 PAM-ag 61
COc1cccc(N2C(C(C)=O)=NN(c3ccccc3)C2c2ccc(N3CCOCC3)cc2)c1 (stereo not given)	none
CCCCN(CCCC)CC(O)CN(c1cc([N+](=O)[O-])ccc1OC)S(=O)(=O)c1ccccc1 (stereo not given)	NPY-Y2 antag 19.7, NPY Y1 blocker 23.1
O=C(Nc1ccc(F)cc1F)NC1CCN(Cc2c(F)cccc2Cl)CC1	none (no result: NPY-Y2 antag, NPY Y1 blocker)
CC(=O)c1cc(CC(=O)N2CCc3c([nH]c4ccccc34)C2c2ccccn2)cs1 (stereo not given)	NPY Y1 blocker 21.6 (no result: NPY-Y2 antag)
Cc1cc(Oc2ccccc2F)nc(NCc2ccccc2)n1	NPY-Y2 antag 24, NPY Y1 blocker 26
COc1cc2nc(CN3CCOCC3)n(CC(=O)NCC(F)(F)F)c(=O)c2cc1OC	none (no result: NPY-Y2 antag, NPY Y1 blocker)
COc1cccc(CNC(=O)CCC2CCCN(Cc3ccc4c(c3)CCO4)C2)c1 (stereo not given)	none (no result: NPY-Y2 antag, NPY Y1 blocker)
CCOC(=O)c1c(NC(=O)CSc2nc3ccccc3s2)sc(C(C)=O)c1C	NPY-Y2 antag 22, NPY Y1 blocker 39
CCCOC(=O)Nc1sc2c(c1C(N)=O)CCCC2	none (no result: NPY-Y2 antag)
Cc1ccc2nc(N3C(=O)C(O)=C(C(=O)c4ccco4)C3c3cccs3)sc2c1 (stereo not given)	NPY-Y2 antag 19, NPY Y1 blocker 37
O=C(CCCSc1nc2ccccc2[nH]1)Nc1nnc(C2CC2)s1	none (no result: NPY-Y2 antag)
CC(=O)c1cc(CC=C(C)C)c(O)cc1O	none
CCN(CC)CC(O)COc1ccccc1C(=O)CCc1ccccc1 (stereo not given)	NPY-Y2 PAM-ag 39, NPY-Y1 PAM-ag 51
CCCN(CCC)CCOc1cc(C)ccc1C(C)C	NPY-Y2 antag 27.1, NPY Y1 blocker 28.2
COc1ccc(NS(=O)(=O)c2cccc(C(=O)NNC(=O)c3cc(C)oc3C)c2)cc1	none
CC(=O)Oc1ccc(C(c2ccc(OC(C)=O)cc2)c2ccccn2)cc1	NPY-Y2 antag 108, NPY Y1 blocker 102
Cc1ccc(-n2ncc(C(=O)Nc3ccc(Cl)cc3)c2C2CCNCC2)cc1C	NPY Y1 blocker 20.2 (no result: NPY-Y2 antag)
COC(=O)c1cc(S(=O)(=O)n2nc(C)c(Br)c2C)c(Cl)cc1Cl	NPY-Y2 PAM-ag 34, NPY-Y1 PAM-ag 52
Cc1nc(N2CCOCC2)c2oc3ccccc3c2n1	none
CC(CCc1ccccc1)NC(=O)/C=C/c1ccc(Cl)cc1 (stereo not given)	NPY-Y2 antag 20.8, NPY Y1 blocker 31.6
O=C(CSc1n[nH]c(-c2ccccc2)n1)NCc1cccc(C(=O)O)c1	none (no result: NPY-Y2 antag)
O=C(NCc1cn2ccsc2n1)c1cccc(C(F)(F)F)c1	none
